Measured values collected from several papers.
Target: Activin receptor type-1 (ACVR1, Homo sapiens, UniProt Q04771)
One construct used (Q04771 21-509): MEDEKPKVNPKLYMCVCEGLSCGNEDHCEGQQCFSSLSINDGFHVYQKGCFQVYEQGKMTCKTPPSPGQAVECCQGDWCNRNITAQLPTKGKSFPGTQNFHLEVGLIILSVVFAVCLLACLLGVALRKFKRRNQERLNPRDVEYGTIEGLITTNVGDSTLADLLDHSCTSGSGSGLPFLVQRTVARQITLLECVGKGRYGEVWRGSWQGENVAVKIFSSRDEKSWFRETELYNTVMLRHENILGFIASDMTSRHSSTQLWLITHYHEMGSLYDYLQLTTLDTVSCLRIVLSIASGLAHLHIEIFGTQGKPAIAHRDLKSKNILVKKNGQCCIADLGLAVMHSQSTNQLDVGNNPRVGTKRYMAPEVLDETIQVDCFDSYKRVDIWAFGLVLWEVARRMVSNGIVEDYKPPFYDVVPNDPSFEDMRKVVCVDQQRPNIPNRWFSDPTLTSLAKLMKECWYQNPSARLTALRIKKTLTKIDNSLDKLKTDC

| Compound | observed | action | technique | tested at | measurement | value |
| --- | --- | --- | --- | --- | --- | --- |
| CCCCC(=O)Nc1ccc(-c2ccc3ncn(CCC)c(=O)c3c2)cn1 | binding |  | competition with immobilised ligand | 0.5 µM | remaining binding | 100% |
| CN1CCN(C(=O)c2ccc(NC(=O)Nc3ccc(N(C)c4ccnc(Nc5ccc(CS(C)(=O)=O)cc5)n4)cc3)cc2)CC1 | binding |  | competition with immobilised ligand | 1 µM | remaining binding | 28% |
| C1=C/COCc2cc(ccc2OCCN2CCCC2)Nc2nccc(n2)-c2cccc(c2)COC/1 | binding |  |  | 0.1 µM | remaining binding | 3.7% |
| CO[C@@H]1[C@H](N(C)C(=O)c2ccccc2)C[C@H]2O[C@]1(C)n1c3ccccc3c3c4c(c5c6ccccc6n2c5c31)C(=O)NC4 | enzyme activity | inhibitor |  | 1 µM | inhibition | 0% |
| CC(C)S(=O)(=O)c1ccc2nccc(Nc3ccc4sc(C5CCCC5)nc4c3)c2c1 | enzyme activity | inhibitor |  | 1 µM | activity vs control | 111% |
| C=CC(=O)N1CCC([C@@H]2CCNc3c(C(N)=O)c(-c4ccc(Oc5ccccc5)cc4)nn32)CC1 | cell-free assay |  |  | 1 µM | inhibition | 13% |
| COc1ccc2[nH]c3c4[nH]c5ccc(OC)cc5c4c4c(c3c2c1)C(=O)NC4=O | binding |  | competition with immobilised ligand | 1 µM | remaining binding | 77% |
| COc1ccc2oc(-c3ccc4nc(N)oc4c3)c/c(=N\c3ccccc3NC(=O)CCN)c2c1 | binding |  |  | 1 µM | remaining binding | 104% |
